RAM inhibit: inhibitors of the yeast RAM network, primary screen, dse1pr::URA3 reporter, 5-FOA selection; 190,000 tested, 1.8% active; S. cerevisiae dse1pr::URA3 reporter, 5-FOA growth OD615, 2 d; analog-sensitive cbk1-as2 kinase mutant strain; inhibition, % at 50 µM;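 active = inhibition above a set limit, 3 SD over mean compound inhibition, cut at about 8.4% in these data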;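 also: 0% = DMSO-only wells with no growth and 100% = 10 µM 1-NA-PP1 full growth; inhibition rescues growth on 5-FOA so higher OD means more RAM inhibition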
Yeast growth inh: growth inhibitors of yeast BB579 in restrictive medium, primary screen, yeast lifespan-shortening project, S. cerevisiae. OD615, 48 h. inhibition, % at 10 µM. 140,000 tested, 0.51% active. AID 804, 2007;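 active = inhibition above a set limit, 3 SD over the mean compound inhibition, cut at about 44% in these data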
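Assay system: S. cerevisiae DeaD strain BB579 yeast. Medium: CSMM-D restrictive synthetic medium containing dextrose (glucose). Times: 4 h cell preincubation, 48 h compound exposure, 30 °C humidified. Signal: OD615 turbidity measurement. Benchmarks: positive control amphotericin B 10 µg/mL.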
WT yeast gro inh: growth inhibition of WT strain, primary screen, mitochondrial fusion inhibitor project, WT and mutant strains, chemical genetic. mitochondrial fusion phenotypic screen. inhibition, % at 10 µM. 190,000 tested, 2.1% active; in the data active = inhibition above about 58%; tested in S. cerevisiae
Measles CPE: compounds protecting cells from measles virus cytopathic effect, primary screen, measles RdRp inhibitor project, single point, MLSMR library, absorbance; AID 841, 2007; Measles virus-infected cells, CPE protection; protection (pct of control), % at 4 µM; 140,000 tested, 1.5% active; in the data active = protection mostly above about 24%, no sharp cut-off; inactive = mostly below about 26%
DAT uptake mod: changed hDAT dopamine uptake under cocaine IC80, either direction, primary screen, cocaine antagonist project, cell-based, LLC-PK1 hDAT, [14C]-dopamine uptake, MLSMR | AID 449768, 2010 | Sodium-dependent dopamine transporter (Homo sapiens), Q01959 | 110,000 tested, 1.3% active | B-score at 10 µM | LLC-PK1 hDAT cells, [14C]-dopamine uptake with cocaine IC80; actives deviate in either direction;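 active = Z score or B-score, a plate-position-corrected score, falls beyond the plate's 99.7% confidence bounds, in either direction; inactive = both scores lie inside the 99.7% bounds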;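 also: scored against the spread of the other compound wells on the same plate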
Target sequence (Q01959 whole entry, looked up): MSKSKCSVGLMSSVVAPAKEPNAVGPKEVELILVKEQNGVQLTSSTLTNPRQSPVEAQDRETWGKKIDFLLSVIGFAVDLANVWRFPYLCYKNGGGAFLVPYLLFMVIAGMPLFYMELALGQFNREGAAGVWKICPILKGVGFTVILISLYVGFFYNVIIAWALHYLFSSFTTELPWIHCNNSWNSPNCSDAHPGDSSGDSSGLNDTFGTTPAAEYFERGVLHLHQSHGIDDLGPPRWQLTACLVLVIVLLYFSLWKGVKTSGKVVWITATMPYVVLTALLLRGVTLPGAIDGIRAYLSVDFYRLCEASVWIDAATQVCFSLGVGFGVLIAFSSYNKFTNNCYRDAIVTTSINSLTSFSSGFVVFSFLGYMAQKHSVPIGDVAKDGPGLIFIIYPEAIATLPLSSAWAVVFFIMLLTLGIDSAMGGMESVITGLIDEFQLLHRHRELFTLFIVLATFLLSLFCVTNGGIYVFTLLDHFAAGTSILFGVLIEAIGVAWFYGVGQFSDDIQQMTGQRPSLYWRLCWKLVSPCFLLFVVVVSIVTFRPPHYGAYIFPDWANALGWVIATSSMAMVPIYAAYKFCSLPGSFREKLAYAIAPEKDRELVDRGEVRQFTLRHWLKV
Yeast lifespan up: compounds extending yeast replicative lifespan, primary screen, S. cerevisiae, OD615 | 130,000 tested, 0.68% active | inhibition of the nicotinamide effect, % at 10 µM | S. cerevisiae growth with nicotinamide; deaD strain in restrictive glucose medium | AID 775, 2007;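 active = inhibition above a set limit, placed 3 SD over the median of all compounds, cut at about 26% in these data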;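 also: 0% = nicotinamide-treated wells and 100% = cells grown without nicotinamide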
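Measured by: optical density (absorbance) at 615 nm; System: modified budding yeast, DeaD strain; Medium: restrictive CSMM-D dextrose medium; Timing: 4 h preincubation then 48 h treatment at 30 °C.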
* hit, by the source's call; x = no result given. Shown are actives, neighbours in structure and some others; about 6.1% of the full set was active somewhere.

SMILES | RAM inhibit | Yeast growth inh | WT yeast gro inh | Measles CPE | DAT uptake mod | Yeast lifespan up
C=C(C)C1Cc2c(C)nn(-c3cccc4ccccc34)c2C1 (stereo not given) | 0.7 | -33.6 | 85.7* | 23.3 | 1.05 | -8.2
CN1CCN(CCCNC(=O)Nc2cccc3ccccc23)CC1 | 1.4 | -7.3 | -4.0 | 44.0* | x | -10.2
Cc1cccc2nc(-c3ccccc3)nc(N[C@@H](CO)c3ccccc3)c12 | 0.7 | -12.3 | 65.6* | 11.3 | x | -3.2
CN1CC(c2ccccn2)C2(SC(=S)N(Cc3ccccc3)C2=O)C12C(=O)Nc1ccccc12 (stereo not given) | 0.9 | -5.1 | 5.4 | 12.1 | -0.0913 | 24.9
CCOc1cccc(C(=O)Nc2ccccc2N2CCN(C(=O)C(C)C)CC2)c1 | 1.5 | -49.2 | 19.2 | 5.0 | -9.07* | -6.6
CCCOc1ccc(-c2nc(C#N)c(N3CCc4ccccc4C3)o2)cc1 | 10.7* | -34.6 | 38.3 | 4.7 | -0.565 | -6.8
CCOc1ccc(NC(=O)CSc2nnc(-c3ccco3)n2C)cc1 | 3.3 | -27.1 | 95.3* | 4.9 | -0.577 | -19.7
O=S(=O)(c1ccccc1)N1CCN(CC(O)COc2ccc3c(c2)CCC3)CC1 (stereo not given) | -0.1 | -37.3 | 32.3 | 31.1* | 0.0788 | -11.5
CCOC(=O)c1c(C2CC2)csc1NC(=O)COC(=O)CCS(=O)(=O)c1ccc(C)cc1 | 9.2* | -7.9 | 0.3 | 4.1 | x | 1.8
O=C(OCCN=C1NS(=O)(=O)c2ccccc21)C1CC(=O)N(c2ccc(Cl)cc2)C1 (stereo not given) | 0.8 | 10.6 | -6.2 | 6.2 | 0.387 | -17.9
C=CCn1c(NS(=O)(=O)c2ccccc2)c(S(=O)(=O)c2ccc(C)cc2)c2nc3ccccc3nc21 | 11.0* | -18.6 | 3.5 | 36.7 | x | 13.5
C=CCN1C=CC=C/C1=C1\SC(=S)N(C)C1=O | 1.8 | x | -17.4 | x | x | x
CCOc1ccc(C2C([N+](=O)[O-])=C(C)N(C)C(=O)N2C)cc1OC (stereo not given) | 2.8 | x | -15.8 | x | x | x
C/C(=N\NC(=O)c1nn(C)cc1Br)c1cccc(NC(=O)c2ccncc2)c1 | 0.9 | -20.1 | -3.0 | 5.8 | x | -2.9
Cc1cc(SCC(=O)Nc2cccc(S(N)(=O)=O)c2)c(C)cc1Br | 2.1 | x | -7.9 | x | x | x
O=C(CSc1nnc(-c2ccco2)c(-c2ccco2)n1)c1ccccc1 | 10.1* | x | 19.6 | x | x | x
COCCN(C(=S)Nc1ccc(C)cc1)C(C)c1cccnc1 (stereo not given) | -0.9 | x | -5.3 | x | x | x
CCN(CC)c1ccc(NC(=O)/C=C/c2cc(Br)ccc2OC)cc1 | 0.6 | -47.2 | 24.0 | 7.0 | x | -8.7
O=C(c1nc2ncccn2n1)N1CCN(c2ccccc2)CC1 | 2.8 | 8.3 | -6.7 | 42.6* | -0.294 | -8.2
COc1ccccc1C1=NOC(COC(=O)c2ccc(Br)cc2)C1 (stereo not given) | 10.5* | -62.1 | 33.3 | 4.6 | x | -0.7
CCOC(=O)c1ccc(S(=O)(=O)NCC(C)(C)N2CCOCC2)cc1 | 1.7 | x | -13.8 | x | x | x
CCN(CC)c1ccc(NC(=O)c2ccccc2)cc1S(=O)(=O)Nc1ccccc1OC | 0.8 | -9.7 | 18.5 | 44.7* | x | -2.0
CCOC(=O)/C(=C\Nc1ccccc1C(F)(F)F)Sc1ncc(C(F)(F)F)cc1Cl | 10.0* | -33.2 | 10.5 | 12.7 | 0.956 | 11.2
Cc1csc(NC(=O)c2cccn2C)n1 | 1.2 | -21.5 | 84.9* | 6.3 | 0.368 | -20.0
CCOc1ccc(Cc2n[nH]c(=S)n2Cc2ccccc2)cc1 | 1.0 | x | 18.2 | x | x | x
SMILES | RAM inhibit | Yeast growth inh | WT yeast gro inh | Measles CPE | DAT uptake mod | Yeast lifespan up
COc1ccccc1Nc1nc(-c2sc(NC(=O)CC(C)C)nc2C)cs1 | 1.2 | -31.4 | 2.6 | 8.1 | 2.73* | -34.6
CS(=O)(=O)N1CCN(c2ccnc3cc(Cl)ccc23)CC1 | 1.7 | x | 9.0 | x | x | x
COc1ccc(C2CC(=O)c3cnc(N4CCc5ccccc54)nc3C2)c(OC)c1 (stereo not given) | 2.9 | x | 3.1 | x | x | x
N#CC(C#N)=C1C=CC=CN1/C(=C\c1ccco1)C(=O)c1ccc(Br)cc1 | 2.5 | -24.8 | 70.7* | 0.1 | x | -4.6
CC(Cc1ccccc1)N/C=C1/CC(=O)NC1=O (stereo not given) | 0.0 | -34.0 | 3.3 | 16.8 | -1.12 | -5.0
CCC(C)OC1OC(CO)C(O)C(O)C1NC(C)=O (stereo not given) | -0.1 | -13.2 | 8.3 | 24.0 | x | 5.3
O=C(CCc1nnc(CCCCc2ccccc2)o1)NCc1cc(F)ccc1F | 11.0* | x | 13.0 | x | x | x
Cc1ccc(OCc2nc(-c3cccs3)no2)c([N+](=O)[O-])c1 | 8.7* | x | -4.2 | x | x | x
CCOC(=O)C1=C(O)/C(=C/c2cn(CC(=O)N3CCCC3)c3ccccc23)SC1=Nc1ccccc1 | 9.1* | -50.5 | -2.7 | 2.2 | -8.27* | x
Cc1cc(C)nc(NC(=O)c2c(-c3ccccc3Cl)noc2C)c1 | 1.0 | -20.4 | -2.4 | 13.3 | x | 2.4
Cn1cccc1CC(=O)N/N=C/C=C/c1ccco1 | 2.2 | -47.6 | -4.2 | 2.6 | x | -2.9
O=C(O)c1nn(CCOc2cccc(Cl)c2)c(=O)c2ccccc12 | 8.8* | x | -16.6 | x | x | x
COc1ccccc1N(CC(O)CN(c1ccccc1)S(C)(=O)=O)S(=O)(=O)c1ccccc1 (stereo not given) | 0.7 | -34.9 | 3.4 | 4.6 | 0.904 | -18.0
Cc1ncsc1CCC(=O)N1CCCC(C(=O)c2ccc3c(c2)OCO3)C1 (stereo not given) | -0.5 | x | -24.2 | x | x | x
Cn1c(=O)c2c(ncn2CC(=O)OCC(=O)NCc2ccc(Cl)cc2)n(C)c1=O | 0.8 | 1.5 | -3.2 | 25.7 | x | -3.4
CC(C)NC(=O)COC(=O)/C=C/c1ccc(F)cc1 | -1.3 | -11.1 | -0.9 | 15.4 | x | -4.6
OC(CNCc1ccc(-c2ccccc2)cc1)c1ccccc1 (stereo not given) | -0.7 | x | 60.3* | x | x | x
CSc1nc2ccccc2n1CC(=O)Nc1c(C)cccc1C | 0.4 | -8.6 | -2.0 | 12.2 | -0.701 | x
Oc1ccc(N2CCN(C(c3cccs3)c3nnnn3CCc3ccccc3)CC2)cc1 (stereo not given) | 2.1 | -36.7 | 2.0 | 14.2 | 1.06 | -15.1
C/C(=N\NC(=S)NCc1ccccc1)c1ccc2ccccc2c1OC(F)F | 8.3 | x | 68.2* | x | x | x
Cc1nn(C(=O)CNS(=O)(=O)c2ccccc2)c(C)c1Sc1ccc(Cl)cc1 | 7.7 | -21.9 | 31.8 | 4.3 | x | -0.4
O=c1ccn(-c2ccccc2)[nH]1 | 0.1 | x | -1.4 | x | x | x
Cc1cc(NC(=O)COC(=O)c2n[nH]c3ccccc23)no1 | 1.2 | -56.5 | -1.2 | 2.6 | -1.09 | -5.2
COc1ccc(OC)c(NC(=O)c2ccc(NS(=O)(=O)c3c(C)noc3C)cc2)c1 | 0.5 | -39.0 | -10.5 | 6.0 | -0.0151 | -5.7
